In ChEMBL document CHEMBL1156976, “Enhancement of antiproliferative activity by molecular simplification of catalpol” (2010):
The source made the active and inactive calls. No cut-off for these calls is given here.

Key:
HBL-100 [1] = assay: Cell cycle arrest in human HBL100 cells assessed as accumulation at S phase at 1 to 2 uM after 24 hrs using propidium iodide staining by flow cytometry; type: functional, cell-based
Outline: (§1)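 Cells were seeded at 2.5–5 × 10^5 per well. After 24 h they were dosed at 1, 2, 3 and 5 for 24 h, then trypsinized and fixed overnight in ice-cold 70% ethanol at −20 °C. Samples were RNase-treated for 30 min at 37 °C in the dark and stained with propidium iodide. DNA content was read by flow cytometry on 25,000 cells/sample, giving sub-G1, G0/G1, S and G2/M fractions.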

A2780 = assay: Antiproliferative activity against human A2780 cells after 48 hrs by sulforhodamine B assay; type: functional; conditions: A2780, 48 h
Outline: (§2)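 SRB assay in RPMI 1640 with 5% heat-inactivated FCS and 2 mM L-glutamine at 37 °C. Seeding was 15,000 cells/well for WiDr, T-47D and HeLa, and 10,000 for A2780, SW1573 and HBL-100. Compound was added on day 1 from DMSO stock (400× top final; 0.25% v/v DMSO control), in triplicate dilutions over 1–100, for 48 h. Cells were fixed with cold 50% TCA for 60 min at 4 °C and read at OD 492 nm. Percentage growth was calculated from T0 and end OD by NCI formulas, as means ± SD of 3–5 experiments.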

WiDr [2] = assay: Induction of apoptosis in human WiDr cells assessed as early apoptotic cells at 3 uM after 24 hrs using FITC-conjugated annexin V and propidium iodide staining by flow cytometry; type: functional
Outline: (§3)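 Cells were seeded at 0.25–0.5 × 10^6. After 24 h they were exposed to drug for 24 h, then kept in drug-free medium for a further 24 h. About 10,000 events were read (488/525 and 488/675 nm). Early apoptosis was AnnexinV+/PI−; late apoptosis was AnnexinV+/PI+.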

T47D = assay: Antiproliferative activity against human T47D cells after 48 hrs by sulforhodamine B assay; type: functional; outline: as §2
HBL-100 [3] = assay: Cell cycle arrest in human HBL100 cells assessed as accumulation at G0/G1 phase at 1 to 2 uM after 24 hrs using propidium iodide staining by flow cytometry; type: functional, cell-based; outline: as §1
SW1573 [4] = assay: Cell cycle arrest in human SW1573 cells assessed as accumulation at S phase at 1 to 2 uM after 24 hrs using propidium iodide staining by flow cytometry; type: functional, cell-based; outline: as §1
WiDr [5] = assay: Induction of apoptosis in human WiDr cells assessed as late apoptotic cells at 3 uM after 24 hrs using FITC-conjugated annexin V and propidium iodide staining by flow cytometry; type: functional; outline: as §3
SW1573 [6] = assay: Cell cycle arrest in human SW1573 cells assessed as accumulation at G0/G1 phase at 1 to 2 uM after 24 hrs using propidium iodide staining by flow cytometry; type: functional, cell-based; outline: as §1
SW1573 [7] = assay: Cell cycle arrest in human SW1573 cells assessed as accumulation at sub G1 phase at 3 to 5 uM after 24 hrs using propidium iodide staining by flow cytometry; type: functional, cell-based; outline: as §1
SW1573 [8] = assay: Antiproliferative activity against human SW1573 cells after 48 hrs by sulforhodamine B assay; type: functional; conditions: SW1573, 48 h; outline: as §2
HeLa [9] = assay: Antiproliferative activity against human HeLa cells after 48 hrs by sulforhodamine B assay; type: functional; outline: as §2
HBL-100 [10] = assay: Cell cycle arrest in human HBL100 cells assessed as accumulation at sub G1 phase at 3 to 5 uM after 24 hrs using propidium iodide staining by flow cytometry; type: functional, cell-based; outline: as §1
HeLa [11] = assay: Decrease in cyclin D1 expression in human HeLa cells at 10 uM by Western blot analysis; type: functional, cell-based; conditions: TDE = time-dependent effect
Outline: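 HeLa cells were treated for 12 and 24 h, then lysed on ice in Tris pH 8.0/NaCl/NP-40/SDS/EDTA buffer with protease and phosphatase inhibitors, and cleared at 10,000 g. Proteins were run by SDS–PAGE and transferred to PVDF. Blots were probed with anti-cyclin D1, followed by HRP secondary for 30 min. Bands were detected by luminol chemiluminescence with p-iodophenol enhancement.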

HeLa [12] = assay: Induction of apoptosis in human HeLa cells assessed as early apoptotic cells at 3 uM after 24 hrs using FITC-conjugated annexin V and propidium iodide staining by flow cytometry; type: functional; outline: as §3
HBL-100 [13] = assay: Antiproliferative activity against human HBL100 cells after 48 hrs by sulforhodamine B assay; type: functional; conditions: HBL-100, 48 h; outline: as §2
WiDr [14] = assay: Antiproliferative activity against human WiDr cells after 48 hrs by sulforhodamine B assay; type: functional; outline: as §2
HeLa [15] = assay: Induction of apoptosis in human HeLa cells assessed as late apoptotic cells at 3 uM after 24 hrs using FITC-conjugated annexin V and propidium iodide staining by flow cytometry; type: functional; outline: as §3

GI50 (A2780)	GI50 (T47D)	GI50 (SW1573 [8])	GI50 (HeLa [9])	SMILES	Activity (HBL-100 [1])	Activity (WiDr [2])	Activity (HBL-100 [3])	Activity (SW1573 [4])	Activity (WiDr [5])	Activity (SW1573 [6])	Activity (SW1573 [7])	Activity (HBL-100 [10])	Activity (HeLa [11])	Activity (HeLa [12])	GI50 (HBL-100 [13])	GI50 (WiDr [14])	Activity (HeLa [15])
1.59 µM	1.46 µM	0.59 µM	1.86 µM	CC(=O)O[C@@H]1OC=C[C@@H]2[C@H]1[C@@H](C)C[C@H]2O[Si](c1ccccc1)(c1ccccc1)C(C)(C)C	inactive	33%	Active	inactive	3.7%	Active	Active	Active	tde	18%	0.5 µM	1.26 µM	25%
> 100 µM	> 100 µM	> 100 µM	> 100 µM	OC[C@H]1O[C@@H](O[C@@H]2OC=C[C@H]3[C@H](O)[C@@H]4O[C@]4(CO)[C@@H]23)[C@H](O)[C@@H](O)[C@@H]1O [CATALPOL]											> 100 µM	> 100 µM	
1.24 µM	1.62 µM	0.43 µM	1.68 µM	CC(=O)O[C@H]1OC=C[C@H]2[C@@H]1[C@H](C)C[C@H]2O[Si](c1ccccc1)(c1ccccc1)C(C)(C)C		23%			2.4%					18%	0.38 µM	1.13 µM	12%
